Paper PMC6331719 (The EMBO Journal, 2018)

Legend:
[1] = system: CFTR (Caco‐2 cells); assay: Ussing chamber, CFTR-dependent Cl- secretion in Caco-2 cells; assay type: cell-based, human; conditions: for Protection against P31–43-mediated reduction of chloride current: pre-incubation up to 20 min, VX-770 10 μM, Vrx-532 20 μM
Outline: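 Caco-2 or T84 monolayers grown on 0.4-μm Transwells to 800–1,200 Ω cm2, then mounted in Ussing chambers. Ringer both sides, 37°C, gassed with 95% O2/5% CO2. Cells pretreated 3 h with peptides (20 μg/ml) or PT gliadin (500 μg/ml), or given bath peptides (100 μM, 3–5 min) after 100 μM amiloride. VX-770 10 μM for 5 min. Forskolin 20 μM; peak CFTRinh172-sensitive Isc.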

[2] = system: CFTR (Caco-2 and T84 cells); assay: Iodide efflux by SPQ in intestinal epithelial cells; assay type: cell-based, human; conditions: 20 min pre-treatment with potentiator, n = 3
[3] = system: CFTR (Caco-2 cells); assay: CFTR stability, ubiquitination and plasma membrane level, Caco-2 cells; assay type: cell-based, human; conditions: Caco-2, pre-incubation with potentiator, 24 h
Outline: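 Caco-2 cells homogenised and spun at 2,300 × g for 15 min, then 16,000 × g for 1 h at 4°C. The membrane pellet was solubilised in Tris–HCl pH 7.4/EDTA buffer with 1% Triton X-100 and spun at 60,000 × g for 1 h to give the plasma-membrane fraction. Fraction used for IP or immunoblot against CFTR, ubiquitin, CHIP and related markers. Potentiator VX-770 at 10 μM.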

[4] = system: Caco‐2 cells; assay: Endosomal trafficking markers, Caco-2 cells; assay type: cell-based, human; conditions: for Protection from P31–43 effects on BECN1, hVps34, UVRAG, Rab5, Rab7: Caco-2, pre-incubation with potentiator
Outline: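 Endosomal fractions isolated from treated and untreated Caco-2 cells. Rab5 and Rab7 immunoblotted, with EEA-1 as loading control. Densitometry reported as mean ± SD of triplicate independent experiments. Potentiator VX-770 used at 10 μM.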

[5] = system: duodenal biopsies from CD patients; assay: Duodenal biopsies from CD patients, CD3+CD25+ cells in lamina propria; assay type: cell-based, human; conditions: Vrx-532 20 μM, 3 h pre-incubation
[6] = system: CFTR; assay: Co-immunoprecipitation of CFTR with biotinylated peptide, Caco-2 cells; assay type: binding, human; conditions: short pre-incubation, Caco-2
[7] = system: CFTR; assay: Proximity ligation assay CFTR / P31–43, Caco-2 cells; assay type: binding, human; conditions: short pre-incubation
Outline: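 Caco-2 cells were pre-incubated up to 20 min with VX-770 (10 μM), then exposed to P31–43. Cells were fixed in 4% PFA for 15 min at room temperature and blocked with 0.1% Triton X-100/0.5% BSA. Primary antibodies were applied overnight at 4°C and Duolink probes (1:5) for 1 h at 37°C. Ligation, rolling-circle amplification, red detection and DAPI counterstain followed.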

[8] = system: TG2; assay: TG2 activity and TG2-catalysed crosslinking in Caco-2 cells; assay type: cell-based, human; conditions: Caco-2, Ca2+ pulse, BAP incorporation
[9] = system: TG2 and CFTR; assay: Co-immunoprecipitation of TG2 and CFTR, Caco-2 cells; assay type: cell-based, human; conditions: Caco-2, pre-treatment
[10] = system: Caco‐2 cells; assay: Epithelial stress / innate immune markers by immunoblot, Caco-2 cells; assay type: cell-based, human
[11] = system: Caco‐2 cells; assay: F-actin confocal staining, Caco-2 cells; assay type: cell-based, human; conditions: Caco-2, 24 h, VX-770
[12] = system: IL‐15 (Caco‐2 cells); assay: IL-15 production; assay type: cell-based, human; conditions: Caco-2, VX-770 pre-treatment, P < 0.001
[13] = system: Caco‐2CFTR‐KO cells; assay: IL-15 production and ERK1/2 phosphorylation, Caco-2 CFTR-KO cells; assay type: cell-based, human
[14] = system: CFTR (small intestine, BALB/c mice); assay: Ussing chamber, small intestine of BALB/c mice; assay type: in vivo, mouse; conditions: VX-770 i.p. 15 min prior to gliadin, 4 weeks
Outline: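 BALB/c mice on a gluten-free diet for ≥3 generations were given oral gliadin (5 mg daily for 1 week, then thrice weekly for 3 weeks) ± VX-770; n = 10 per group. Small intestine tissue was mounted in Ussing chambers with identical Ringer on both sides, at 37°C, stirred and gassed with 95% O2/5% CO2.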

[15] = system: BALB/c mice; assay: Intestinal permeability; assay type: in vivo, mouse; conditions: VX-770 i.p. prior to gliadin, 4 weeks
Outline: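 BALB/c mice kept ≥3 generations on a gluten-free diet were gavaged with gliadin (5 mg daily for 1 week, then thrice weekly for 3 weeks) ± intraperitoneal VX-770 15 min before; n = 10 per group. FITC-D4000 (600 mg/kg) was gavaged, and cardiac blood taken 1 h later. Plasma was diluted 1:1 in PBS and read at ex 485/em 528 nm against standards (50–0.312 μg/ml). Values are means ± SD of triplicate pooled samples.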

[16] = system: BALB/c mice small intestine; assay: Small intestine transcript levels, BALB/c mice; assay type: in vivo, mouse; conditions: VX-770 i.p. prior to gliadin
[17] = system: BALB/c mice small intestine; assay: Small intestine cytokine protein levels; assay type: in vivo, mouse; conditions: VX-770 i.p. prior to gliadin
Outline: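 BALB/c mice kept gluten-free for at least three generations, 10 weeks old, at least 10 per group. Oral gliadin or vehicle for 4 weeks (5 mg daily for 1 week, then thrice weekly for 3 weeks). Small-intestine homogenates assayed for IL-10 and TGF-β by ELISA, read in triplicate at 450 nm. Values normalised to Bradford protein.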

[18] = system: BALB/c mice small intestine; assay: Small intestine protein markers; assay type: in vivo, mouse; conditions: VX-770 i.p. prior to gliadin
[19] = system: NOD mice; assay: Gliadin-challenged NOD mice; assay type: in vivo, mouse; conditions: gliadin after diabetes onset, VX-770 i.p.
Outline: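 Female NOD mice with diabetes (blood glucose > 250 mg/dl, monitored weekly) were used at 12–13 weeks. They were challenged orally with gliadin for 4 consecutive weeks. VX-770 was given intraperitoneally 15 min before each challenge. n = 10 mice per group.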

[20] = system: NOD‐DQ8 mice; assay: Gliadin-challenged NOD-DQ8 mice; assay type: in vivo, mouse; conditions: gliadin 4 weeks, VX-770 i.p.
Outline: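 NOD.[…] AB0null mice expressing HLA-DQ8 (congenic NOD background), 10 per group. Oral gliadin or vehicle for 4 weeks: 5 mg daily for 1 week, then 5 mg thrice weekly for 3 weeks. VX-770 given intraperitoneally 15 min before each gliadin challenge.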

[21] = system: celiac PBMC; assay: Caco-2 / celiac PBMC bidimensional co-culture, cytokine release; assay type: cell-based, human; conditions: VX-770, P < 0.01
[22] = system: celiac PBMC; assay: Caco-2 CFTR-KO / celiac PBMC co-culture, cytokine release; assay type: cell-based, human; conditions: VX-770, P31–43 and P57–68 challenge
[23] = system: IL‐15 (Caco‐2 cells); assay: IL-15 in lower compartment of bidimensional culture; assay type: cell-based, human; conditions: VX-770, P < 0.001 vs. peptide combination
[24] = system: wild‐type mouse CFTR; conditions: ref Cui & McCarty, 2015; Cui et al, 2016; Zeng et al, 2017; cited from earlier work

Cc1ccc(O)c(-c2cc(-c3ccccc3)n[nH]2)c1 [Vrx‐532]
Protection against P31–43-mediated reduction of chloride current [1]: prevented | Protection of iodide efflux against P31–43 [2]: protecting intestinal epithelial cells against P31–43‐mediated CFTR inhibition | Prevention of P31–43 effects on CFTR stability / plasma membrane level [3]: prevented | Protection from P31–43 effects on BECN1, hVps34, UVRAG, Rab5, Rab7 [4]: counteracted | Abrogation of gliadin-peptide-induced CD3+CD25+ cell increase [5]: highly effective in abrogating these effects of gliadin peptides

CC(C)(C)c1cc(C(C)(C)C)c(NC(=O)c2c[nH]c3ccccc3c2=O)cc1O [VX‐770]
Effect of VX-770 on chloride current when added after P31–43 ([1]; P31–43 100 μM then VX-770 10 μM then Fsk): poorly active | Protection against P31–43-mediated reduction of chloride current [1]: prevented | Protection of iodide efflux against P31–43 [2]: protecting intestinal epithelial cells against P31–43‐mediated CFTR inhibition | Effect of VX-770 on P31–43 interaction with CFTR (co-immunoprecipitation) [6]: abolished the interaction of P31–43 with CFTR | Effect of VX-770 on P31–43 interaction with CFTR (proximity ligation assay) [7]: abolished the interaction of P31–43 with CFTR | Effect on TG2-mediated transamidation reactions itself [8]: no impact on TG2‐mediated transamidation reactions | Prevention of P31–43-induced TG2–CFTR interaction [9]: abolished the P31–43‐induced interaction of TG2 and CFTR | Prevention of P31–43-induced NF-κB p65 translocation, NLRP3 expression, caspase-1 cleavage ([10]; Caco-2, VX-770): prevented additional pro‐inflammatory P31–43 effects | Protection from P31–43-induced epithelial stress (PPARγ, phERK1/2, HSP70) ([10]; Caco-2, pre-incubation with VX-770): protected Caco‐2 cells from signs of P31–43‐induced epithelial stress | Prevention of P31–43 effects on CFTR stability / plasma membrane level [3]: prevented | Formation of F-actin stress fibers induced by P31–43 [11]: negated the capacity of P31–43 to induce the formation of F‐actin stress fibers | P31–43-induced IL-15 production [12]: prevented the P31–43‐induced production of IL‐15 | IL-15 expression and ERK1/2 phosphorylation in CFTR-KO cells [13]: failed to modulate both IL‐15 expression and ERK1/2 phosphorylation in Caco‐2CFTR‐KO cells | P31–43-mediated increase in CD71 cell surface expression ([4]; Caco-2): blocked the P31–43‐mediated increase in the cell surface expression of transferrin receptor | Protection from P31–43 effects on BECN1, hVps34, UVRAG, Rab5, Rab7 [4]: counteracted | P31–43-induced CD71–SIgA interaction ([4]; Caco-2 pre-incubated with SIgA 1 h at 4°C): abrogated the ability of P31–43 to increase the interaction of CD71 with SIgA | CFTR function and protein expression, gliadin-sensitive mice [14]: prevented the gliadin‐induced decrease in CFTR function (Fig 5A) and protein expression | Intestinal permeability [15]: prevented the gliadin‐induced increase in intestinal permeability | Rorc and Tbet [16]: downregulated upon VX‐770 treatment | IL-10 and TGF-β production [17]: improved IL‐10 and TGF‐β production | IL-21 expression [17]: inhibited the gliadin‐induced expression of IL‐21 | IL-15, IL-17A and IFN-γ mRNA and protein ([17]; P < 0.001): prevented the gliadin‐induced upregulation of IL‐15, IL‐17A, and IFN‐γ mRNA | NKG2D upregulation on intraepithelial lymphocytes [18]: counteracted | NLRP3 expression [18]: counteracted gliadin‐induced NLRP3 expression | TG2 protein levels [18]: opposed the ability of gliadin to increase TG2 protein levels | NHERF-1 depletion ([18]; 4 weeks): abrogated the depletion of NHERF‐1 | Protective effects in NOD mice [19]: protective effects of VX‐770 were confirmed in NOD mice | Protective effects in NOD-DQ8 mice [20]: in NOD‐DQ8 mice as well | IL-10 levels [21]: increased IL‐10 levels | Prevention of IFN-γ production [21]: prevented the production of IFN‐γ by PT gliadin or peptide combination | Prevention of IFN-γ production with Caco-2 CFTR-KO [22]: failed to prevent the production of IFN‐γ by celiac PBMC | Prevention of IL-15 accumulation [23]: prevented by VX‐770 | Potentiation of wild-type mouse CFTR channel function [24]: potentiate the ion channel function of wild‐type mouse CFTR
